We go through 11 molecules from ChEMBL document CHEMBL4004811, “Enantiodivergence in the Biosynthesis of Bromotyrosine Alkaloids from Sponges?” (2017).

Holding throughout (type): functional
The subject of assay [1] is Staphylococcus aureus. In words: Antimicrobial activity against methicillin-resistant Staphylococcus aureus ATCC BAA1026 after 18 hrs by MTT dye based TLC assay. Put shortly: (§1)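 Overlay TLC bioautography: samples applied to TLC plates and overlaid with the bacterial culture. The panel covered three S. aureus strains and one E. coli strain. Activity is read as minimum inhibitory quantity (MIQ, μg per spot).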
For orientation: Tetrazolium dyes change colour on reduction, which living cells bring about.

Assay [2] relates to Escherichia coli. The assay is described as follows: Antimicrobial activity against Escherichia coli ATCC 25922 after 18 hrs by MTT dye based TLC assay. Put shortly:
(§2)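 Overlay TLC bioautography: compounds applied on TLC plates and overlaid with the bacterial culture. Activity is reported as the minimum inhibitory quantity (MIQ), in μg of compound.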

Assay [3] concerns Staphylococcus aureus. The assay is described as follows: Antimicrobial activity against methicillin-sensitive Staphylococcus aureus ATCC 29213 after 18 hrs by MTT dye based TLC assay. Put shortly: as §2
In assay [4] the test system is Staphylococcus aureus. In words: Antimicrobial activity against multidrug-resistant Staphylococcus aureus after 18 hrs by MTT dye based TLC assay. In short, it runs like this:
as §1

Calls of active or inactive are those of the source. The rule behind the calls is not given here.

On to `COC1=C(Br)[C@@H](O)[C@]2(C=C1Br)CC(C(=O)NCCc1ccc(O)c(Br)c1)=NO2`, for which the result in assay [1] and in assay [4] was Active. The result in assay [2] was inactive. Also, the MIC in assay [3] came to 0.31 µg.

As for `COC1=C(Br)[C@@H](O)[C@]2(C=C1Br)CC(C(=O)NCCCOc1c(Br)cc(C/C(=N\O)C(=O)NCCc3cnc(N)[nH]3)cc1Br)=NO2`, the outcome in assay [1], in assay [3] and in assay [4] was Active. The outcome in assay [2] was inactive.

Turning to `COC1=C(Br)[C@@H](O)[C@]2(C=C1Br)CC(C(=O)NCCCOc1c(Br)cc(CCN)cc1Br)=NO2`, the outcome in assay [1], in assay [3] and in assay [4] was Active. Further, the outcome in assay [2] was inactive.

For `CNCCCOc1c(Br)cc(CCNC(=O)/C(Cc2ccc(OC)c(Br)c2)=N/O)cc1Br`, the outcome in assay [1], in assay [3] and in assay [4] was Active. Further, in assay [2], the outcome was inactive.

Consider `CN[C@H](CC(C)C)C(=O)N[C@H]1C(=O)N[C@@H](CC(N)=O)C(=O)N[C@H]2C(=O)N[C@H]3C(=O)N[C@H](C(=O)N[C@H](C(=O)O)c4cc(O)cc(O)c4-c4cc3ccc4O)[C@H](O)c3ccc(c(Cl)c3)Oc3cc2cc(c3O[C@@H]2O[C@H](CO)[C@@H](O)[C@H](O)[C@H]2O[C@H]2C[C@](C)(N)[C@H](O)[C@H](C)O2)Oc2ccc(cc2Cl)[C@H]1O` [VANCOMYCIN], for which the MIC in assay [1] and in assay [4] was 0.63 µg throughout.

Consider `CCOC1(CCCNC(=O)C2=NO[C@@]3(C=C(Br)C(OC)=C(Br)[C@H]3O)C2)N=C(N)NC1=O` (mixture of isomers), for which the outcome in assay [1], in assay [3] and in assay [4] was Active. Also, in assay [2], the result was inactive.

For `COC1=C(Br)[C@@H](O)[C@]2(C=C1Br)CC(C(=O)NCCCOc1c(Br)cc(CC(N)C(=O)O)cc1Br)=NO2` (some centres not stated), the outcome in assay [1], in assay [3] and in assay [4] was Active. The outcome in assay [2] was inactive.

Take `COc1ccc(C/C(=N\O)C(=O)NCCc2cc(Br)c(OCCCN(C)C)c(Br)c2)cc1Br`: the outcome in assay [1], in assay [3] and in assay [4] was Active. For the same molecule, the outcome in assay [2] was inactive.

For the molecule `COC1=C(Br)[C@@H](O)[C@]2(C=C1Br)CC(C(N)=O)=NO2`, the outcome in assay [1], in assay [3] and in assay [4] was Active. Moreover, the result in assay [2] was inactive.

Take `COC1=C(Br)[C@@H](O)[C@]2(C=C1Br)CC(C(=O)NCCc1cc(Br)c(O)c(Br)c1)=NO2`: the result in assay [1] and in assay [4] was Active. In assay [2], the outcome was inactive. The MIC in assay [3] turned out to be 0.31 µg.

`COC1=C(Br)[C@@H](O)[C@]2(C=C1Br)CC(C(=O)NCCCC(=O)O)=NO2`: the result in assay [1], in assay [3] and in assay [4] was Active. Besides, the result in assay [2] was inactive.
